# According to ChEMBL document CHEMBL1127451, “Benzoselenazolinone derivatives designed to be glutathione peroxidase mimetics feature inhibition of cyclooxygenase/5-lipoxygenase pathways and anti-inflammatory activity” (1994):
# Tests used:
# [1] = Inhibition of [Fe(2+)]/ascorbate-induced lipid peroxidation at 10e-5 M in rat brain homogenate
# [2] = In vitro glutathione peroxidase activity at 2*10e-7M using tert-butyl hydroperoxide, activity given in percentage of ebselen''s activity; assay type: functional
# [3] = In vitro glutathione peroxidase activity at 2*10e-7M using hydrogen peroxide, activity given in percentage of ebselen''s activity; assay type: functional
# [4] = Inhibition of spontaneous lipid peroxidation at 10e-5 M in rat brain homogenate
# Rattus norvegicus [5] = experiment: Tested for acute anti-inflammatory activity of the antirat serum-induced edema in rats at dose of 100 mg/kg at time interval- 2 hr; assay type: functional
# In short: (§1)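 Fasted Wistar rats (200–240 g), six per group, receive drug orally in 2% gelatin. One hour later, 0.1 mL rabbit antirat serum is injected subplantar into the hind paw. Paw volume is measured by water plethysmometry at injection and at 0.5, 1, 2, 3 and 4 h. Results are percent inhibition of swelling versus vehicle-treated rats.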
# Rattus norvegicus [6] = experiment: Tested for acute anti-inflammatory activity of the antirat serum-induced edema in rats at dose of 30 mg/kg at time interval- 0.5 hr; assay type: functional
# In short: as §1
# Rattus norvegicus [7] = experiment: Tested for acute anti-inflammatory activity of carrageenan-induced foot edema in rats at dose of 30 mg/kg at time interval- 3h; assay type: functional
# In short: as §1, with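 “2% carrageenan in […]” for “rabbit antirat serum”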
# Rattus norvegicus [8] = experiment: Tested for acute anti-inflammatory activity of the antirat serum-induced edema in rats at dose of 30 mg/kg at time interval- 1 hr; assay type: functional
# In short: as §1
# Rattus norvegicus [9] = experiment: Tested for acute anti-inflammatory activity of carrageenan-induced foot edema in rats at dose of 3 mg/kg at time interval- 1 hr; assay type: functional
# In short: as §1, with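 “2% carrageenan in […]” for “rabbit antirat serum”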
# Rattus norvegicus [10] = experiment: Tested for acute anti-inflammatory activity of carrageenan-induced foot edema in rats at dose of 30 mg/kg at time interval- 0.5 hr; assay type: functional
# In short: as §1, with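 “2% carrageenan in […]” for “rabbit antirat serum”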
# Rattus norvegicus [11] = experiment: Tested for acute anti-inflammatory activity of carrageenan-induced foot edema in rats at dose of 30 mg/kg at time interval- 1 hr; assay type: functional
# In short: as §1, with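 “2% carrageenan in […]” for “rabbit antirat serum”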
# Rattus norvegicus [12] = experiment: Tested for acute anti-inflammatory activity of the antirat serum-induced edema in rats at dose of 100 mg/kg at time interval- 0.5 hr; assay type: functional
# In short: as §1
# Rattus norvegicus [13] = experiment: Tested for acute anti-inflammatory activity of the antirat serum-induced edema in rats at dose of 30 mg/kg at time interval- 2 hr; assay type: functional
# In short: as §1
# Rattus norvegicus [14] = experiment: Tested for acute anti-inflammatory activity of the antirat serum-induced edema in rats at dose of 3 mg/kg at time interval- 4 hr; assay type: functional
# In short: as §1
# Rattus norvegicus [15] = experiment: Tested for acute anti-inflammatory activity of carrageenan-induced foot edema in rats at dose of 100 mg/kg at time interval- 3h; assay type: functional
# In short: as §1, with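 “2% carrageenan in […]” for “rabbit antirat serum”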
# Rattus norvegicus [16] = experiment: Tested for acute anti-inflammatory activity of the antirat serum-induced edema in rats at dose of 3 mg/kg at time interval- 2 hr; assay type: functional
# In short: as §1
# Rattus norvegicus [17] = experiment: Tested for acute anti-inflammatory activity of carrageenan-induced foot edema in rats at dose of 30 mg/kg at time interval- 2 hr; assay type: functional
# In short: as §1, with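 “2% carrageenan in […]” for “rabbit antirat serum”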
# Rattus norvegicus [18] = experiment: Tested for acute anti-inflammatory activity of carrageenan-induced foot edema in rats at dose of 30 mg/kg at time interval- 4 hr; assay type: functional
# In short: as §1, with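 “2% carrageenan in […]” for “rabbit antirat serum”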
# Rattus norvegicus [19] = experiment: Tested for acute anti-inflammatory activity of carrageenan-induced foot edema in rats at dose of 3 mg/kg at time interval- 3h; assay type: functional
# In short: as §1, with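 “2% carrageenan in […]” for “rabbit antirat serum”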
# Rattus norvegicus [20] = experiment: Tested for acute anti-inflammatory activity of the antirat serum-induced edema in rats at dose of 3 mg/kg at time interval- 1 hr; assay type: functional
# In short: as §1
# Rattus norvegicus [21] = experiment: Tested for acute anti-inflammatory activity of the antirat serum-induced edema in rats at dose of 3 mg/kg at time interval- 0.5 hr; assay type: functional
# In short: as §1
# Rattus norvegicus [22] = experiment: Tested for acute anti-inflammatory activity of carrageenan-induced foot edema in rats at dose of 100 mg/kg at time interval- 1 hr; assay type: functional
# In short: as §1, with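 “2% carrageenan in […]” for “rabbit antirat serum”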
# Rattus norvegicus [23] = experiment: Tested for acute anti-inflammatory activity of carrageenan-induced foot edema in rats at dose of 100 mg/kg at time interval- 4 hr; assay type: functional
# In short: as §1, with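 “2% carrageenan in […]” for “rabbit antirat serum”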
# Rattus norvegicus [24] = experiment: Tested for acute anti-inflammatory activity of the antirat serum-induced edema in rats at dose of 3 mg/kg at time interval- 3h; assay type: functional
# In short: as §1
# Rattus norvegicus [25] = experiment: Tested for acute anti-inflammatory activity of carrageenan-induced foot edema in rats at dose of 3 mg/kg at time interval- 0.5 hr; assay type: functional
# In short: as §1, with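 “2% carrageenan in […]” for “rabbit antirat serum”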
# Rattus norvegicus [26] = experiment: Tested for acute anti-inflammatory activity of the antirat serum-induced edema in rats at dose of 100 mg/kg at time interval- 4 hr; assay type: functional
# In short: as §1
# Rattus norvegicus [27] = experiment: Tested for acute anti-inflammatory activity of carrageenan-induced foot edema in rats at dose of 100 mg/kg at time interval- 0.5 hr; assay type: functional
# In short: as §1, with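 “2% carrageenan in […]” for “rabbit antirat serum”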
# Rattus norvegicus [28] = experiment: Tested for acute anti-inflammatory activity of carrageenan-induced foot edema in rats at dose of 3 mg/kg at time interval- 2 hr; assay type: functional
# In short: as §1, with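 “2% carrageenan in […]” for “rabbit antirat serum”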
# Rattus norvegicus [29] = experiment: Tested for acute anti-inflammatory activity of carrageenan-induced foot edema in rats at dose of 100 mg/kg at time interval- 2 hr; assay type: functional
# In short: as §1, with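 “2% carrageenan in […]” for “rabbit antirat serum”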
# Rattus norvegicus [30] = experiment: Tested for acute anti-inflammatory activity of carrageenan-induced foot edema in rats at dose of 3 mg/kg at time interval- 4 hr; assay type: functional
# In short: as §1, with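 “2% carrageenan in […]” for “rabbit antirat serum”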
# Rattus norvegicus [31] = experiment: Tested for acute anti-inflammatory activity of the antirat serum-induced edema in rats at dose of 100 mg/kg at time interval- 1 hr; assay type: functional
# In short: as §1
# Rattus norvegicus [32] = experiment: Tested for acute anti-inflammatory activity of the antirat serum-induced edema in rats at dose of 30 mg/kg at time interval- 4 hr; assay type: functional
# In short: as §1
# Rattus norvegicus [33] = experiment: Tested for acute anti-inflammatory activity of the antirat serum-induced edema in rats at dose of 30 mg/kg at time interval- 3h; assay type: functional
# In short: as §1
# Rattus norvegicus [34] = experiment: Tested for acute anti-inflammatory activity of the antirat serum-induced edema in rats at dose of 100 mg/kg at time interval- 3h; assay type: functional
# In short: as §1
smiles,measurement,setting,value
O=C(c1ccc(Cl)cc1)c1ccc2[nH]c(=O)[se]c2c1,inhibition,[1],5%
same,GSH-Px activity,[2],0
same,GSH-Px activity,[3],0
same,inhibition,[4],-5%
CC(C)(Sc1cc(C(C)(C)C)c(O)c(C(C)(C)C)c1)Sc1cc(C(C)(C)C)c(O)c(C(C)(C)C)c1,GSH-Px activity,[2],0
O=C(c1cccnc1)c1ccc2[nH]c(=O)[se]c2c1,inhibition,[1],-8%
same,GSH-Px activity,[2],0
same,GSH-Px activity,[3],0
same,inhibition,[4],-5%
O=C(c1ccccc1)c1ccc2[nH]c(=O)[se]c2c1,inhibition in vivo at 100 mg/kg,Rattus norvegicus [5],12.7%
same,inhibition in vivo at 30 mg/kg,Rattus norvegicus [6],-9.8%
same,inhibition in vivo at 30 mg/kg,Rattus norvegicus [7],35.6%
same,inhibition in vivo at 30 mg/kg,Rattus norvegicus [8],5.3%
same,inhibition in vivo at 3 mg/kg,Rattus norvegicus [9],-7.8%
same,inhibition in vivo at 30 mg/kg,Rattus norvegicus [10],-22.2%
same,inhibition in vivo at 30 mg/kg,Rattus norvegicus [11],14.2%
same,inhibition in vivo at 100 mg/kg,Rattus norvegicus [12],-0.5%
same,inhibition,[1],-3%
same,inhibition in vivo at 30 mg/kg,Rattus norvegicus [13],25.6%
same,inhibition in vivo at 3 mg/kg,Rattus norvegicus [14],-1.4%
same,inhibition in vivo at 100 mg/kg,Rattus norvegicus [15],58.5%
same,inhibition in vivo at 3 mg/kg,Rattus norvegicus [16],-10.7%
same,inhibition in vivo at 30 mg/kg,Rattus norvegicus [17],31.7%
same,inhibition in vivo at 30 mg/kg,Rattus norvegicus [18],26.1%
same,inhibition in vivo at 3 mg/kg,Rattus norvegicus [19],27.5%
same,inhibition in vivo at 3 mg/kg,Rattus norvegicus [20],-16.7%
same,inhibition in vivo at 3 mg/kg,Rattus norvegicus [21],-41.8%
same,GSH-Px activity,[2],0
same,inhibition in vivo at 100 mg/kg,Rattus norvegicus [22],9.9%
same,GSH-Px activity,[3],0
same,inhibition in vivo at 100 mg/kg,Rattus norvegicus [23],55.5%
same,inhibition in vivo at 3 mg/kg,Rattus norvegicus [24],-14.1%
same,inhibition,[4],0%
same,inhibition in vivo at 3 mg/kg,Rattus norvegicus [25],-42.9%
same,inhibition in vivo at 100 mg/kg,Rattus norvegicus [26],19.3%
same,inhibition in vivo at 100 mg/kg,Rattus norvegicus [27],-76.2%
same,inhibition in vivo at 3 mg/kg,Rattus norvegicus [28],27.8%
same,inhibition in vivo at 100 mg/kg,Rattus norvegicus [29],51.6%
same,inhibition in vivo at 3 mg/kg,Rattus norvegicus [30],9.6%
same,inhibition in vivo at 100 mg/kg,Rattus norvegicus [31],6%
same,inhibition in vivo at 30 mg/kg,Rattus norvegicus [32],25.2%
same,inhibition in vivo at 30 mg/kg,Rattus norvegicus [33],19.7%
same,inhibition in vivo at 100 mg/kg,Rattus norvegicus [34],18%
Nc1ccc(C(O)c2ccccc2)cc1[Se][Se]c1cc(C(O)c2ccccc2)ccc1N (stereo unspecified),inhibition,[1],97%
same,GSH-Px activity,[2],245
same,GSH-Px activity,[3],54
same,inhibition,[4],92%
CCCC(=O)c1ccc2[nH]c(=O)[se]c2c1,inhibition,[1],-2%
same,GSH-Px activity,[2],0
same,GSH-Px activity,[3],0
same,inhibition,[4],-3%
